In ChEMBL document CHEMBL5107948, “Activity-based protein profiling reveals deubiquitinase and aldehyde dehydrogenase targets of a cyanopyrrolidine probe” (RSC Med Chem, 2021):
Calls of active or inactive are those of the source. No cut-off for these calls is given here.

What was measured:
[1] = target: Ubiquitin carboxyl-terminal hydrolase isozyme L1 (Homo sapiens) (UniProt P09936); test: Inhibition of UCHL1 in human HEK293 cells using HA-Ub-VME as substrate at 0.1 to 10 uM incubated for 1 hr by immunoblotting analysis; assay type: cell-based; conditions: dose 0.1-10 µM
Summary of the method: (§1)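 Near-confluent HEK293 cells treated with compound in medium for 1 h at 37 °C, lysed in Tris/NP-40/CHAPS buffer with benzonase. Lysate (20 µg) reacted with HA-Ahx-Ahx-Ub-VME (0.5 µg) 15 min at room temperature, boiled 5 min at 95 °C in SDS loading buffer with BME, SDS-PAGE and immunoblot.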

[2] = Cytotoxicity against human HEK293 cells assessed as reduction in cell growth incubated for 72 hrs by live-cell time-lapse imaging; assay type: toxicity, cell-based
Summary of the method: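 HEK293 cells, 1,000 per well, seeded 24 h before exposure to 7 serial dilutions, in triplicate. Confluence imaged every 2 h for 72 h by IncuCyte live-cell time-lapse imaging. EC50 from four-parameter dose-response fit; mean ± SD of 12 technical replicates.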

[3] = target: T1, Ubiquitin carboxyl-terminal hydrolase isozyme L1 (Homo sapiens, UniProt P09936); test: Inhibition of FLAG-tagged UCHL1 (unknown origin) expressed in CAL-51 cells using HA-Ub-VME as substrate incubated for 30 mins by HTRF assay; assay type: cell-based
T1 sequence (P09936 whole entry): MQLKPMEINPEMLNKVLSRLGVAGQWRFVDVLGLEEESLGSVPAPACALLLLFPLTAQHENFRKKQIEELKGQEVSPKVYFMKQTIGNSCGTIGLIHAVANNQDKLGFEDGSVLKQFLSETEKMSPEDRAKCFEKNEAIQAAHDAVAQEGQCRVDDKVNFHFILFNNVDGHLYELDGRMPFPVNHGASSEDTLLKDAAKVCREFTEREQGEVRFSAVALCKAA
Summary of the method: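 Cal51 cells stably expressing FLAG-UCHL1, plated overnight, exposed to compound 1 h at 37 °C. Washed, lysed 30 min on ice in Tris/NaCl/NP-40/CHAPS/MgCl2/BME buffer. Lysate mixed with HA-Ub-VME (100 nM) 30 min RT; anti-FLAG cryptate and anti-HA-XL added, overnight at 4 °C. HTRF Delta F read; IC50 by four-parameter fit, two biological triplicates.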

[4] = target: T2, Ubiquitin carboxyl-terminal hydrolase isozyme L5 (Homo sapiens) (UniProt Q9Y5K5); test: Inhibition of UCHL5 in human HEK293 cells using HA-Ub-VME as substrate at 0.1 to 10 uM incubated for 1 hr by immunoblotting analysis; assay type: cell-based; conditions: dose 0.1-10 µM; summary of the method: as §1
T2 sequence (whole entry): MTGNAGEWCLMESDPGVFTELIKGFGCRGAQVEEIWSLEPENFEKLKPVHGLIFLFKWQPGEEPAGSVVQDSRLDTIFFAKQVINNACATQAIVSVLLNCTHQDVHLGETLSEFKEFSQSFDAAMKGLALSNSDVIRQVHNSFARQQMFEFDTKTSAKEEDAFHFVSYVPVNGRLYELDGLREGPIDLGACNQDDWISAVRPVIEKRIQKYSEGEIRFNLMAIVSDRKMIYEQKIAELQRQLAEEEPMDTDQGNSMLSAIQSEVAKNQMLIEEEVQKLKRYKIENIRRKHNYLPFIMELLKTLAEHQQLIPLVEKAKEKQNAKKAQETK

[5] = target: T3, Ubiquitin carboxyl-terminal hydrolase 30 (Homo sapiens) (UniProt Q70CQ3); test: Inhibition of GST-tagged recombinant USP30 (unknown origin) using Ub-Lys-TAMRA as substrate at 1 uM incubated for 30 mins by fluorescence polarization assay
T3 sequence (whole entry): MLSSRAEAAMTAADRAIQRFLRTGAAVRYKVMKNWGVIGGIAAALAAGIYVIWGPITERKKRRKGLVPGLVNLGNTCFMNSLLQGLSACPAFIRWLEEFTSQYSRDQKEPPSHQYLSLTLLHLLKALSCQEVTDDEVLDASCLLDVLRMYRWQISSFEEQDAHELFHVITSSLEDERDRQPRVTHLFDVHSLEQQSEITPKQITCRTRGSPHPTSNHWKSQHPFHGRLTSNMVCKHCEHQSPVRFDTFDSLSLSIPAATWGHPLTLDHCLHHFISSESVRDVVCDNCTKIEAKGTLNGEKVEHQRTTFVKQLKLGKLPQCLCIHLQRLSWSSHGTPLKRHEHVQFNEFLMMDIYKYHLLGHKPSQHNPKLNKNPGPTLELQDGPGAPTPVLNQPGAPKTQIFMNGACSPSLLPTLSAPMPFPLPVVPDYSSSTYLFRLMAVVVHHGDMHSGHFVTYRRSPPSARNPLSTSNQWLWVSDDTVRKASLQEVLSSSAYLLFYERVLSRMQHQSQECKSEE

[6] = target: T4, Ubiquitin carboxyl-terminal hydrolase BAP1 (Homo sapiens) (UniProt Q92560); test: Inhibition of BAP1 in human HEK293 cells using HA-Ub-VME as substrate at 0.1 to 10 uM incubated for 1 hr by immunoblotting analysis; assay type: cell-based; conditions: dose 0.1-10 µM; summary of the method: as §1
T4 sequence (whole entry): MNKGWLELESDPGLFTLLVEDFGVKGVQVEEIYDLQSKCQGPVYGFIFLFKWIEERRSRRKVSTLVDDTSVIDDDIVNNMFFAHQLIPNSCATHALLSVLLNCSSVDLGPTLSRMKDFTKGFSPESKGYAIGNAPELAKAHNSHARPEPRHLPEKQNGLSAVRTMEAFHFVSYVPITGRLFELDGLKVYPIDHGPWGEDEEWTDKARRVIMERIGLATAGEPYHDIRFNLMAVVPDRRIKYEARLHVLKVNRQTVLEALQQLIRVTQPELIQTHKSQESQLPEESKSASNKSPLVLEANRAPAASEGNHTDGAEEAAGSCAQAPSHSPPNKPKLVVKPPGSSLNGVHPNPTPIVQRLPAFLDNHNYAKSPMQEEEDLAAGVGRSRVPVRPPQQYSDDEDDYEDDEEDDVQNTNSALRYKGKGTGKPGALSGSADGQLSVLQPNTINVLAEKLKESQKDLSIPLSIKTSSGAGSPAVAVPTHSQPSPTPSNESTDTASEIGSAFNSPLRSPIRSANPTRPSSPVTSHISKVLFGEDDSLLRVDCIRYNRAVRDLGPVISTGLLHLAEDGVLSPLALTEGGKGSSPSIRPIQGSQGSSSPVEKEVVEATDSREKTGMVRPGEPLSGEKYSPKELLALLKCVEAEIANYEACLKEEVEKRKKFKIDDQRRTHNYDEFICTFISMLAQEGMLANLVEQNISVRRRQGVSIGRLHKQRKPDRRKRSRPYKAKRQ

Row | Compound | inhibition [1] | EC50 at 72 h [2] [nM] | IC50 [3] [nM] | inhibition [4] | inhibition [5] | inhibition [6]
1 | C#Cc1ccc(-c2cnc(NC(=O)[C@H]3CCN(C#N)C3)s2)cc1 | Active | 350 | 830 | Active | Active | Active
2 | N#CN1CC[C@H](C(=O)Nc2ncc(-c3ccccc3)s2)C1 | Active | 730 | 550 | Active | Active | Active
